# Bioassay records (PubChem BioAssay)
# Efa HMGR inh = E. faecalis class II HMG-CoA reductase inhibition; purified E. faecalis HMGR, NADPH absorbance 340 nm kinetic; inhibition, % at 10 µM; 190,000 tested, 0.41% active; AID 1066;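 active means inhibition above a set limit, the median over all tested compounds plus 3 SD, cut at about 9.5% in these data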;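 further: enzyme runs in reverse so mevalonate oxidation gives rising NADPH absorbance; 0% = complete reaction with DMSO and 100% = background rate lacking mevalonate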
# Diaph act CS = diaphorase activation or chemical reduction counter-screen; Diaphorase/resazurin coupled assay, resorufin fluorescence, 16 min; stronger effect = higher value; 1 = vehicle wells, 0 = NADH-free wells; AID 1229; 190,000 tested, 0.005% active; activation factor at 20 µM;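 active means diaphorase activity raised at least twofold by the compound at 20 µM; inactive means activation factor below 2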
#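 Assay system: bacterial diaphorase enzyme (C. kluyveri) / Input: enzyme 0.07 U/mL final / Medium: 50 mM HEPES pH 7.4 with 4.542 mM MgCl2, 0.005% Tween 20 / Doses: single compound dose of 20 µM, 1% DMSO final / Incubation: 16 min enzyme reaction, ambient temperature / Signal: fluorescence, excitation 544 nm and emission 590 nm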
# NCF1 inh = p47phox (human) inhibition | p47phox/p22phox peptide binding, fluorescence polarization, 2 h | 220,000 tested, 0.53% active | inhibition, % at 24.7 µM | P14598;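 active means inhibition above about 30%, limit read from the data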;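 further: 0% = p47phox with labelled peptide and 100% = labelled peptide alone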
# ABCG2 inh = human ABCG2 inhibition, ABCB1 as counter-screen; Q9UNQ0; IgMXP3 cells, JC-1 efflux, flow cytometry; inhibition, % at 6.6 µM; 190,000 tested, 0.1% active;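 active means inhibition above 80%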;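 further: 0% = DMSO and 100% = nicardipine control wells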
#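 Test system: ABCG2 IgMXP3 and barcoded ABCB1 CCRF-Adr cell mix; Schedule: cells with compound and JC-1, 10 min at 25 °C, rotating, no wash; Technique: flow cytometry of retained JC-1 fluorescence; Measure: % inhibition of efflux relative to nicardipine and DMSO; Controls: nicardipine high and DMSO low controls.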
# Diaphorase inh = inhibits diaphorase or chemically oxidizes, flagging diaphorase assay artifacts; diaphorase resazurin-to-resorufin fluorescence, NADH, 16 min; bacterial (C. kluyveri) enzyme, not human; 190,000 tested, 0.69% active; inhibition, % at 20 µM; AID 1217;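 active means primary screen inhibition at 20 µM above a set limit, cut at about 50% in these data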;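 further: plate controls were DMSO with full reaction for no effect and wells lacking NADH for full effect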
#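 material = Clostridium kluyveri diaphorase enzyme | amount = 0.14 U/mL diaphorase, enzyme working solution | schedule = incubation 16 min, room temperature | detection = fluorescence of resorufin formed from resazurin, Ex 544/Em 590 nm | benchmarks = positive control minus NADH, DMSO neutral control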
# ABCB1 inh = human ABCB1 inhibition, ABCG2 as counter-screen. P08183. CCRF-Adr cells, JC-1 efflux, flow cytometry. inhibition, % at 6.6 µM. 190,000 tested, 0.067% active. AID 1326; in the data active means inhibition above about 40%;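 further: 0% = vehicle and 100% = reference inhibitor; higher value means more JC-1 retained so stronger ABCB1 efflux block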
# Target sequence (P08183 whole entry, looked up): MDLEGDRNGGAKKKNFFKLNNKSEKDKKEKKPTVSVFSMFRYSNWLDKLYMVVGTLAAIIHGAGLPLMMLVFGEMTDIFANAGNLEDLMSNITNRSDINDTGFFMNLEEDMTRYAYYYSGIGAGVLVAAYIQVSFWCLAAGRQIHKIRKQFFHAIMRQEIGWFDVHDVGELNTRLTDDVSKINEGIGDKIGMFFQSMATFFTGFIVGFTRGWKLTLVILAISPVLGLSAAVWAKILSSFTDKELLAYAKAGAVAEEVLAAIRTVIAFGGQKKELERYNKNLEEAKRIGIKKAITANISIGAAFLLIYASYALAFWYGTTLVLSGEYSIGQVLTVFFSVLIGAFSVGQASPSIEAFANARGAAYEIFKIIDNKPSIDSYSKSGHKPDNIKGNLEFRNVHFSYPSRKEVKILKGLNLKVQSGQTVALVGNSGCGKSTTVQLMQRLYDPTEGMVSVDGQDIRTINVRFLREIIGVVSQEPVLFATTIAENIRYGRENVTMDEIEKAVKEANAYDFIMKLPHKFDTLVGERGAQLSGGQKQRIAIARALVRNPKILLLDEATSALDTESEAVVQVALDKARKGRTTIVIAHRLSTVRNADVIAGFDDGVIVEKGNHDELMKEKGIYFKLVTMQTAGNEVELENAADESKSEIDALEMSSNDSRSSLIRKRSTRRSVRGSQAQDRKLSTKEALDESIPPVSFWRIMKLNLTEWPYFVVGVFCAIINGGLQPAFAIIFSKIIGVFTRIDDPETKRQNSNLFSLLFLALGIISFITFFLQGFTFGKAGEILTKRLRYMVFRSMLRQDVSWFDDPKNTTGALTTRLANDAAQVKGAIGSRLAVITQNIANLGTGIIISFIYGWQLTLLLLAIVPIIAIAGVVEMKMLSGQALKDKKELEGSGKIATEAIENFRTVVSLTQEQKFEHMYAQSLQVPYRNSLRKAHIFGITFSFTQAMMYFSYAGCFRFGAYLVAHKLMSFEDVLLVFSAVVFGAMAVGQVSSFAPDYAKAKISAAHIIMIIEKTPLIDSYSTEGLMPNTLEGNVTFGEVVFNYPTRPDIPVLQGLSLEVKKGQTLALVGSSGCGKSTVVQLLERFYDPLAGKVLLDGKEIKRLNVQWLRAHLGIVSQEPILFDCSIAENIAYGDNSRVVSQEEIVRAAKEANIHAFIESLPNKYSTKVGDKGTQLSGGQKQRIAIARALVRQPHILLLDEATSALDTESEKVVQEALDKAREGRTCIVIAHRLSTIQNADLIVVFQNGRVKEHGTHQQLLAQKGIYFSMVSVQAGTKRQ
# ABCB1 confirm = inhibits human ABCB1 efflux, confirmed at single point; shares compounds with ABCG2 inh; CCRF-Adr cells, JC-1 efflux, flow cytometry; inhibition, % at 6.6 µM; 270 tested, 7% active; AID 1451;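 active means inhibition of pump activity above 50%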;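 further: 0% = DMSO and 100% = nicardipine full pump inhibition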
# ABCG2 confirm = confirmation of human ABCG2 transporter inhibitors, ABCB1 counter-screen | 270 tested, 6% active | shares compounds with ABCG2 inh | AID 1453 | IgMXP3 cells, JC-1 efflux, flow cytometry | inhibition, % at 6.6 µM;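 active means inhibition above 50%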;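 further: 0% = DMSO wells and 100% = nicardipine pump inhibitor wells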
# IgMXP3 autofluor = IgMXP3 autofluorescence flag for ABCG2 confirmation | shares compounds with ABCG2 inh | IgMXP3 cells, compound autofluorescence 488/530 nm, flow; stronger effect = higher value | fluorescence at 6.6 µM | 270 tested, 30% active | AID 1480;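 active means fluorescence in ABCG2-expressing cells above the plate's control-well mean plus 3 SD, cut at about 15 in these data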;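 further: median cell fluorescence with compound minus that of DMSO-treated control cells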
# CCRF autofluor = CCRF-Adr autofluorescence flag for ABCB1 confirmation; 270 tested, 30% active; AID 1483; CCRF-Adr cells, compound autofluorescence 488/530 nm, flow cytometry; stronger effect = higher value; fluorescence at 6.6 µM; shares compounds with ABCG2 inh;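 active means fluorescence beyond the plate control mean plus 3 SD, with a fluorescence-to-maximum score over 2, cut at about 25 in these data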
# Starred values were filed as active, the others as inactive; / = not tested or not shown; + = active, no number. Sampled rows, rich in hits. Any-hit rate of the full collection: about 1.6%.
SMILES,Efa HMGR inh,Diaph act CS,NCF1 inh,ABCG2 inh,Diaphorase inh,ABCB1 inh,ABCB1 confirm,ABCG2 confirm,IgMXP3 autofluor,CCRF autofluor
C#CCOCCOCCOCCNc1nc(N2CCN(C(=O)[C@H]([C@@H](C)CC)n3cc([C@@H](N)CC(C)C)nn3)CC2)nc(N2CCN(C(=O)[C@H](Cc3cc4ccccc4[nH]3)n3cc([C@@H](N)C(C)CC)nn3)CC2)n1 (stereo partly specified),/,/,6.8,/,/,/,/,/,/,/
CC(C)NC(=O)C1CCCN(S(=O)(=O)c2ccc(-n3cnnn3)cc2)C1 (stereo unspecified),1.3,0.9,-2.9,0.6,8.3,0.3,/,/,/,/
Cc1cc(C)n(CC(=O)NCc2cc(-c3nn(C)c(=O)c4ccccc34)ccc2C)n1,-0.7,0.8,-16.4,24.4,16.3,2.1,/,/,/,/
COc1ccc2cc3cc(C(=O)Nc4ccccc4N4CCN(C)CC4)oc3nc2c1,0.6,1.1,-9.1,52.5,-9.0,47.1*,25.0,18.2,11.3,-1.39
O=C1NC(=S)S/C1=C\c1ccc(SCc2ccccc2)o1,6.5,0.6,-53.8,-6.0,35.4,-0.9,/,/,/,/
CCn1c(SCc2ccccc2Cl)nc2nc3c(cc2c1=O)CCCC3,-3.7,0.9,-11.8,92.5*,8.2,21.2,17.9,16.2,15.3*,6.21
CCCCN(C)C1=CC2=CC(=C(C#N)C#N)CCC2CC1 (stereo unspecified),-1.1,0.7,3.2,84.9*,27.0,+,163.6*,49.3,43.6*,232*
COCCNC(=O)CSc1nc2cc(OC)c(OC)cc2c(=O)n1CCC1=CCCCC1,1.4,0.9,-6.7,88.2*,12.1,18.5,8.6,46.5,1.31,-1.44
O=C(Nc1ccc2c(c1)OCCO2)Nc1ccc2c(c1)OCO2,0.6,0.9,-6.6,-1.2,8.4,-0.3,/,/,/,/
O=C(Nc1cccc(Cl)c1)Nc1ccc2c(c1)OCO2,-0.4,0.8,-3.2,74.0,23.0,0.9,10.5,18.0,8.66,11.5
Cc1ccc(-n2nnnc2SCC(=O)Nc2cccnc2Cl)cc1,1.1,0.9,-10.6,2.8,14.1,0.3,/,/,/,/
N#CC(C#N)=C1C=C2C=C(N3CCCCC3)CCC2CC1 (stereo unspecified),-7.1,0.5,112.6*,51.4,45.3,169.7*,62.4*,62.0*,17.3*,66.9*
Cc1nnc(SCC(=O)c2ccc(S(=O)(=O)N3CCOCC3)cc2)n1-c1ccccc1,-6.0,0.9,-9.9,0.5,12.0,0.5,/,/,/,/
O=C(CCCCn1c(=O)c2ccccc2n(Cc2ccc(Cl)cc2)c1=O)NCc1ccco1,3.1,0.8,0.7,0.3,17.9,1.6,/,/,/,/
Clc1ccc(Cl)c(-c2ccc(/C=N/c3ncn[nH]3)o2)c1,-1.4,0.8,-4.0,83.5*,21.4,4.1,-0.3,9.2,1.06,-0.64
N=c1c(C(=O)NCc2ccco2)cc2c(=O)n3ccccc3nc2n1Cc1ccccc1,-4.3,1,1.8,2.7,3.0,0.8,/,/,/,/
Cn1c(=O)c(NCCO)c2c3c(cccc31)C(=O)c1ccccc1-2,1.0,0.8,-251.2,84.1*,19.2,7.1,0.4,19.7,12.6,8.31
CCCCN1/C(=C/c2ccc3ccccc3[n+]2CC)Sc2ccccc21,-4.5,0.9,-106.0,121.3*,11.5,20.2,72.7*,8.2,256*,337*
O=[N+]([O-])c1ccc(N2CCN(c3ccccc3F)CC2)c(S(=O)(=O)N2CCOCC2)c1,-8.4,0.7,-47.3,/,32.8,/,0.9,5.2,-1.34,0.76
COc1ccc(/C=N/Nc2cc(=O)n(C)c(=O)n2C)cc1OC,-2.5,0.9,-8.9,88.2*,5.9,2.9,2.2,48.3,23.3*,7.91
CC(C)CCn1c(O)c(N=Nc2ccccn2)c2ccccc21,-1.3,0.9,-6.7,86.7*,14.7,1.9,4.3,44.1,-1.09,-4.79
Cc1ccccc1-n1c(SCC(=O)Nc2ccccc2)nc2nc3c(cc2c1=O)CCCC3,12.6*,0.8,-15.2,35.9,19.4,45.6*,47.7,23.5,0.71,91.2*
CCCCCCn1c(N2CCC(C(N)=O)CC2)nc2c1c(=O)n(C)c(=O)n2C,2.5,1,-1.9,3.2,-1.1,0.2,/,/,/,/
O=C(Nc1ccc(F)cc1)NC1CCN(Cc2nnnn2Cc2ccco2)CC1,-2.5,0.9,-6.2,83.2*,13.7,1.1,1.1,21.1,-1.74,-2.89
CCCCNc1c2c3c(cccc3n(C)c1=O)C(=O)c1ccccc1-2,-0.6,0.8,-58.7,141.6*,24.6,65.7*,3.7,15.8,70.7*,132*
SMILES,Efa HMGR inh,Diaph act CS,NCF1 inh,ABCG2 inh,Diaphorase inh,ABCB1 inh,ABCB1 confirm,ABCG2 confirm,IgMXP3 autofluor,CCRF autofluor
Cn1c(C(O)C(O)c2ccccc2)nc2ccccc21 (stereo unspecified),-7.5,0.9,6.0,1.6,6.6,0.5,/,/,/,/
CCN1/C(=C/c2ccc3cc(C)ccc3[n+]2CC)Sc2cc(C)ccc21,1.6,1,-55.2,+,0.3,10.0,114.2*,8.2,118*,187*
N#CC1=C(N)C2=C(N3CCCCC3)CCCC2C1(C#N)C#N (stereo unspecified),-1.4,0.7,-1.4,-1.0,30.0,-0.5,/,/,/,/
CCN(CCCNC(=O)CCc1nc(-c2ccc(C)cc2)no1)c1cccc(C)c1,0.0,0.8,0.7,82.8*,22.0,3.0,1.9,32.4,-1.64,-4.24
CCN(CC)C1=CC2=CC(=C(C#N)C#N)CCC2CC1 (stereo unspecified),-7.2,0.7,62.1*,43.5,28.3,83.7*,24.3,74.2*,18.8*,40*
Cn1c(=O)c(NCCc2ccccc2)c2c3c(cccc31)C(=O)c1ccccc1-2,-3.7,0.8,-251.2,150.8*,18.1,70.5*,10.2,33.5,55*,143*
CCSc1nc2cc(OC)c(OC)cc2c(=O)n1CCc1ccccc1,-0.5,0.6,-7.6,76.7,41.5,2.8,5.5,34.9,5.76,0.56
S=c1nccc(-c2ccc3c(c2)CCO3)[nH]1,/,/,-3.6,/,/,/,/,/,/,/
O=C(Nc1ccc2c3c(cccc13)CC2)c1ccc(Br)o1,-10.2,0.9,-2.9,1.3,10.9,0.7,/,/,/,/
Nc1c(C(=O)Nc2ccccc2)sc2nc3c(c(-c4ccco4)c12)CCCC3,-1.0,0.7,-4.8,-1.9,26.0,-0.3,/,/,/,/
